High-throughput results from PubChem BioAssay.
Shown are actives, neighbours in structure and some others; about 3.7% of the full set was active somewhere.
Kir21 inh – inhibitors of mouse Kir2.1 inward-rectifier potassium channel; Inward rectifier potassium channel 2 (Mus musculus), P35561; HEK293-Kir2.1, FluxOR thallium flux fluorescence; stronger effect = lower value; B-score at 10 µM; actives 0.85% (n = 310,000); AID 1672, 2009;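 active means fluorescence ratio B-score at or below minus 3 SD of library scores, with starting-brightness B-score within 2 SD, cut at about -4.2 in these data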;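 further: channel flux triggered by added potassium and thallium sulfate stimulus; B-score of peak minus minimum fluorescence over baseline after thallium stimulus; more negative B-score means stronger Kir2.1 block with less thallium influx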
KCNK9 inh – KCNK9 potassium channel inhibitors, primary screen, HEK293 cells, thallium flux. FluxOR thallium flux fluorescence; stronger effect = lower value. actives 1.2% (n = 310,000). Potassium channel subfamily K member 9 (Homo sapiens), Q9NPC2. B-score at 10 µM;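 active means ratio B-score over 3 SD below the library mean, with starting fluorescence within 5 SD of its mean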;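 further: negative B-score means less thallium flux so channel inhibition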
hERG protect – hERG rescue from dofetilide block, primary screen, cell-based, CHO-hERG, FluxOR thallium flux, dofetilide IC70; AID 1511, 2009; dofetilide IC70 present; activation (rescue from dofetilide block), less the hit threshold, % at 10 µM; actives 0.51% (n = 310,000);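 active means activation above the mean of controls blocked by dofetilide plus 5 SD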;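 further: thallium influx through hERG after potassium depolarization seen as dye fluorescence rise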
Target sequence (Q12809 whole entry, looked up): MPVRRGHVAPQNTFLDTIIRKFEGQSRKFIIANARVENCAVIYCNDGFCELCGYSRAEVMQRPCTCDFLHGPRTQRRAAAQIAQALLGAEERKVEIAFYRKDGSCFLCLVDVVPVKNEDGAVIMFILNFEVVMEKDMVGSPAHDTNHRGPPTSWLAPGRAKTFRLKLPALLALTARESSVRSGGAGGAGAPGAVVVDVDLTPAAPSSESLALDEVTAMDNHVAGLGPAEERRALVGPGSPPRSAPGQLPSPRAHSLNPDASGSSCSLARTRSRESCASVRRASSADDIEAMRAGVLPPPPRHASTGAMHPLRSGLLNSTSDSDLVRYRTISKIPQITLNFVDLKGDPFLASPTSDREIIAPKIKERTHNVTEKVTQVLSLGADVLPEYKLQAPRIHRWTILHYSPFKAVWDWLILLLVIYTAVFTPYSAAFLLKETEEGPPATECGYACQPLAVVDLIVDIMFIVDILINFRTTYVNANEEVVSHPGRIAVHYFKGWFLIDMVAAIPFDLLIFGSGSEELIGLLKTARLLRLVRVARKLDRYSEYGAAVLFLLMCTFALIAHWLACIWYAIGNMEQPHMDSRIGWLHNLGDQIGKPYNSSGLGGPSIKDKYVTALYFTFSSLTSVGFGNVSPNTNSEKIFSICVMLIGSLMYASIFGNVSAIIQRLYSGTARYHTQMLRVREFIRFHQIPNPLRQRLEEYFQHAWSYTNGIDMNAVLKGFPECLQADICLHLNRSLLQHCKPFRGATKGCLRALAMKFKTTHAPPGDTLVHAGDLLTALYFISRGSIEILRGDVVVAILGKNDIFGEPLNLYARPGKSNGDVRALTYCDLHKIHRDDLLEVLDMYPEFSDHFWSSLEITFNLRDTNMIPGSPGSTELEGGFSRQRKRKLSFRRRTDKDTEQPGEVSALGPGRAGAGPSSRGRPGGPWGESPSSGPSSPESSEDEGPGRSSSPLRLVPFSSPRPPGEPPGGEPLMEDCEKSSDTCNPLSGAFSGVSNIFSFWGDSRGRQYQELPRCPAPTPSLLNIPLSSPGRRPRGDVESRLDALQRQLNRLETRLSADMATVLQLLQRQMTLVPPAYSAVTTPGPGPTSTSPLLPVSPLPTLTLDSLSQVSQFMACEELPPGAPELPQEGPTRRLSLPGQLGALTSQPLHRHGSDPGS
KCNK3 block – human KCNK3 channel inhibitors, primary screen, CHO cells, FluxOR thallium flux, B-score; Potassium channel subfamily K member 3 (Homo sapiens), O14649; FluxOR fluorescence; stronger effect = lower value; B-score at 10 µM; actives 0.84% (n = 340,000);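 active means B-score under library mean minus 4 SD, starting fluorescence ratio at most library mean plus 5 SD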;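 further: more negative B-score means stronger inhibition of thallium flux through KCNK3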
KCNQ1 block – inhibitors of human KCNQ1 channel, primary screen, cell-based, thallium flux, high-throughput. Potassium voltage-gated channel subfamily KQT member 1 (Homo sapiens), P51787. CHO-K1 KCNQ1, FluxOR thallium flux fluorescence; stronger effect = higher value. B-score at 10 µM. actives 1.3% (n = 310,000). AID 2642, 2010;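 active means compounds whose thallium flux B-score, printed positive for inhibition, exceeds three library SD while starting fluorescence stays within three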;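 further: channel opened by potassium depolarization with thallium stimulus after 20 min compound exposure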
KCNQ1 pot – potentiators or activators of KCNQ1 channel, primary screen, cell-based, thallium flux, high-throughput. actives 0.35% (n = 310,000). CHO-K1 KCNQ1, thallium flux FluxOR fluorescence; stronger effect = higher value. Potassium voltage-gated channel subfamily KQT member 1 (Homo sapiens), P51787. B-score at 10 µM;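 active means fluorescence ratio B-score, a plate-corrected score, at least three library SD, with initial intensity B-score within 5 SD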
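assay system = CHO-K1 cells stably expressing KCNQ1 | medium = assay buffer, equal DMSO in all wells | timing = 37 °C overnight plating, 90-min dark dye load, 20-min compound pretreatment | measured by = kinetic FluxOR thallium fluorescence, 10-s 1-Hz baseline, 110-s post-stimulus read | measure = fluorescence change relative to baseline, converted to B score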
KCNK9 block conf – KCNK9 potassium channel inhibitors, confirmation, HEK293 cells, thallium flux, duplicate | shares compounds with KCNK9 inh | FluxOR thallium flux fluorescence | inhibition, % at 10 µM | actives 43% (n = 4,900) | AID 492992, 2010;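 active means thallium signal inhibited by more than 5 SD of the compound-free buffer control wells, on both duplicate plates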;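 further: 0% = assay buffer control wells without compound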
Kir21 sel – mouse Kir2.1 channel inhibition, confirmation, selectivity assay for KCNK9 modulator project, cell-based, HEK293, thallium flux; shares compounds with KCNK9 inh; actives 4% (n = 4,900); AID 492993, 2010; inhibition, % at 10 µM; Kir2.1 cells, FluxOR thallium flux fluorescence;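 active means thallium signal drop more than 5 SD beyond the mean of the no-compound control wells, seen in both duplicate plates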;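 further: signal is fluorescence rise after thallium addition divided by baseline fluorescence; plate controls were assay buffer only for no effect and full block by chlorpromazine control for full effect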
HEK293 Tl ctr – thallium flux in non-induced HEK293 cells, confirmation, counter-screen for KCNK9 inhibitor project, cell-based, second counter screen, non-induced KCNK9-HEK293; shares compounds with KCNK9 inh; FluxOR thallium flux; inhibition, % at 10 µM; actives 40% (n = 4,900); AID 492997, 2010;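 active means thallium signal drop beyond 5 SD of the untreated control mean, on both duplicate plates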;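 further: plate controls were buffer only IC0 wells for no effect and SID17386958 at its maximal inhibitory level for full effect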
The depositor's hits bear a star; i = inactive; . = no result given.

SMILES	Kir21 inh	KCNK9 inh	hERG protect	KCNK3 block	KCNQ1 block	KCNQ1 pot	KCNK9 block conf	Kir21 sel	HEK293 Tl ctr
Cc1ccnc(NC(=S)N2CCN(c3cccc(C(F)(F)F)c3)CC2)c1	-0.43	i	-16	i	i	i	i	i	i
Cc1ccccc1C(=O)Nc1nnc(SCC(=O)NCc2ccco2)s1	0.78	i	-6	i	i	i	.	.	.
COc1ccc(C)cc1NC(=O)C(OC(=O)CNC(=O)c1ccc(Br)cc1)c1ccccc1 (stereo not drawn)	1.1	-10*	-7	i	i	i	36%*	i	38%*
CCc1ccc(N(CC)C(=O)c2ccc3c(Cl)c4c(nc3c2)CCC4)cc1	1.8	i	-11	i	i	i	i	i	27%*
c1ccc(Cn2nnnc2C(c2cccs2)N2CCc3ccccc3C2)cc1 (stereo not drawn)	-0.34	-12*	-10	i	i	i	i	i	32%*
CC(/C=N\N1CCN(Cc2ccc(C)cc2)CC1)=C\c1ccccc1	0.81	i	-5	i	i	i	i	i	i
CC(C)C(=O)NC(=S)N(Cc1ccccc1)Cc1ccccc1	-0.41	i	-6	i	i	i	.	.	.
CC(CCN1CCN(c2ccc(F)cc2)CC1)c1ccccc1 (stereo not drawn)	0.91	i	-8	i	i	i	.	.	.
COc1ccc(S(=O)(=O)NC(C)C)cc1C(=O)N1CCOCC1	2.1	i	-10	i	i	i	.	.	.
CCOc1ccc(NC(=O)C2CCN(S(=O)(=O)c3ccc4c(c3)C(C)(C)C(=O)N4C)CC2)cc1	-0.01	i	-5	i	i	i	.	.	.
CCn1c(=O)c([N+](=O)[O-])c(N2CCN(Cc3ccc4c(c3)OCO4)CC2)c2ccccc21	-0.19	i	-2	i	i	i	.	.	.
Cc1ccccc1CN(CC(=O)Nc1cccc([N+](=O)[O-])c1)S(=O)(=O)c1ccc(Cl)cc1	-0.01	i	-10	i	9*	i	i	i	i
O=[N+]([O-])c1cccc(-c2ccc(C(=S)N3CCN(c4ccccc4)CC3)o2)c1	0.88	-8.3*	-12	i	i	i	33%*	i	42%*
FC(F)(F)c1ccccc1-n1ccnc1	.	.	.	i	.	.	.	.	.
CC(C)(C)C(=O)[C@H]1[C@H](c2ccccc2)[C@@]2(N=C(c3ccccc3)OC2=O)C2c3ccccc3C=NN21 (stereo partly drawn)	-0.52	-9.7*	-18	i	i	i	29%*	i	i
COC(=O)c1ccc(COc2ccccc2/C=C(\C#N)C(=O)Nc2c(C)cc(C)cc2C)cc1	0.47	-16*	-16	i	i	i	78%*	i	28%*
CSc1ccc(C(=O)C2CCCN(C(=O)c3cc4cc(F)ccc4[nH]3)C2)cc1 (stereo not drawn)	-3.3	i	-11	i	i	i	i	i	i
CC(On1c(-c2ccccc2)nc2ccc(Cl)cc21)C(=O)O (stereo not drawn)	-0.39	i	-10	i	i	i	.	.	.
O=C(NCC[C@@H]1C[C@@H]2C=C[C@H]1C2)c1cc(COc2ccc(F)cc2F)on1	0	-21*	-8	i	i	i	40%*	i	38%*
COC(=O)c1ccc(/C=N/N2CCN(Cc3ccc(C)cc3C)CC2)cc1	0.19	i	-12	i	i	i	i	i	i
Cc1ccc(C)c2[nH]c(=O)c(CN(Cc3ccco3)C(=O)Nc3ccccc3)cc12	1.8	-13*	-16	i	i	i	62%*	i	i
CCOc1ccccc1-c1cc(-c2ccc(OC)cc2)nc2c1c(=O)n(C)c(=O)n2C	-0.62	i	-1	i	i	i	.	.	.
N/C(Cc1ccccc1)=N\OC(=O)c1cccc2ccccc12	-3	-11*	-5	i	i	i	i	i	i
O=C(c1cccs1)N1CCCC(N2CCN(c3cccc(C(F)(F)F)c3)CC2)C1 (stereo not drawn)	1	i	-17	i	i	i	i	i	i
CSc1nnc(-c2ccccc2N=Cc2c(C)[nH]n(-c3ccc4ccccc4c3)c2=O)c(=O)[nH]1	0.67	i	-13	i	i	i	i	i	i
SMILES	Kir21 inh	KCNK9 inh	hERG protect	KCNK3 block	KCNQ1 block	KCNQ1 pot	KCNK9 block conf	Kir21 sel	HEK293 Tl ctr
Cc1ccc(C)c(OCC(O)CN2CCN(CCN3C(=O)c4cccc5cccc(c45)C3=O)CC2)c1 (stereo not drawn)	-0.29	i	-27	i	i	i	i	i	i
COc1ccc(CSCC(=O)Nc2ccc(S(=O)(=O)N3CCCCCC3)cc2)cc1	-2.5	i	-3	i	i	i	i	i	i
Clc1ccc(N=c2ssnc2Cl)nc1	0	i	-15	i	i	i	.	.	.
Cc1nnc(C)c2c(C)n(-c3ccccc3)c(C)c12	1.1	i	-12	i	i	i	.	.	.
CCOC(=O)c1cc2c(c(-c3ccccc3)n1)[C@H](CCO)N(S(=O)(=O)C(C)(C)C)C2	.	.	.	i	.	.	.	.	.
COCCn1c(SCc2ccc(OC)c(F)c2)nnc1-c1ccncc1	-2.9	i	-3	i	i	i	.	.	.
Cc1onc(-c2c(Cl)cccc2Cl)c1C(=O)c1ccc(F)cc1	-2.2	i	-8	i	i	i	.	.	.
CCCS(=O)(=O)c1nc(S(=O)(=O)c2ccc(C)cc2)c(N2CCCC(C)C2)s1 (stereo not drawn)	0.92	i	-3	i	i	i	.	.	.
OC[C@@H]1[C@@H](c2ccc(Cl)cc2)C(c2ccc(F)cc2)=NN1c1ccccc1	.	.	.	i	.	.	.	.	.
